Test results reported in ChEMBL document CHEMBL1140299, “1-Benzhydryl-3-phenylurea and 1-benzhydryl-3-phenylthiourea derivatives: new templates among the CB1 cannabinoid receptor inverse agonists” (J Med Chem, 2005).

Assays:
[1] = target: Cannabinoid receptor 2 (Homo sapiens) (UniProt P34972); test: Displacement of [3H]CP-55940 from human CB2 receptor expressed in CHO cells at 10 uM; assay type: cell-based
Procedure, shortened: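 Competition binding on membranes of cells expressing hCB2 (40 µg per tube) with [3H]-CP-55940 (1 nM) at 30 °C for 1 h. Buffer: 50 mM Tris-HCl, 3 mM MgCl2, 1 mM EDTA, 0.5% BSA, pH 7.4. DMSO stocks diluted 100× into buffer. Nonspecific binding defined with 10 µM HU-210. Bound label collected by filtration on PEI-pretreated GF/B filters and counted by scintillation. Run at least in triplicate.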

Cannabinoid receptor 1 [2] = target: T1, Cannabinoid receptor 1 (Homo sapiens, UniProt P21554); test: Activity at human CB1 receptor by [35S]GTP-gamma-S binding stimulation assay; assay type: functional
Cannabinoid receptor 1 [3] = target: T1, Cannabinoid receptor 1; details: at 10 µM
Cannabinoid receptor 1 [4] = target: T1, Cannabinoid receptor 1; test: biochemical; assay type: cell-based, CHO

T1 sequence (P21554 whole entry): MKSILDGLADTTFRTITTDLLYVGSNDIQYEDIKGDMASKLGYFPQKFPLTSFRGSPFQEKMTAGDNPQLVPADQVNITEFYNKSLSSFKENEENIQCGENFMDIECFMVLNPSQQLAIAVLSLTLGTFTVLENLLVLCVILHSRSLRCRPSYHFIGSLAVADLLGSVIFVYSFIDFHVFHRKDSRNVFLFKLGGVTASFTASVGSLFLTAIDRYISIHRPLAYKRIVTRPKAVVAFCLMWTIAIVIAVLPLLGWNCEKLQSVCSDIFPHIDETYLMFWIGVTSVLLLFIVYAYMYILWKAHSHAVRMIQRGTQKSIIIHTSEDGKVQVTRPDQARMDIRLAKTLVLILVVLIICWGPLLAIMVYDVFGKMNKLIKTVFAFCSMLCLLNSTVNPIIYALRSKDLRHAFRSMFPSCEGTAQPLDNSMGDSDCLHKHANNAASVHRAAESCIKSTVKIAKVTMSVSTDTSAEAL
Cannabinoid receptor 2 (Homo sapiens), sequence (P34972 whole entry): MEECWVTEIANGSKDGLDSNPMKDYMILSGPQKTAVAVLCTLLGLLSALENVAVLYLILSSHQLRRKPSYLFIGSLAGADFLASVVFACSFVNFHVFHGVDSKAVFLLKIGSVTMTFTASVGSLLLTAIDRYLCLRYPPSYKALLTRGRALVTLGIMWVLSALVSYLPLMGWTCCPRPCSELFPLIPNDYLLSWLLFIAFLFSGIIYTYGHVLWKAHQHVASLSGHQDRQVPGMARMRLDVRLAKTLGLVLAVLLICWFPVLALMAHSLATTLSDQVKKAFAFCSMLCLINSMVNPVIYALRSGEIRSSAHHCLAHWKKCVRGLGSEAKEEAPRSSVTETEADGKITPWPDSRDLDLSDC

## O=C(Nc1ccc(CO)cc1)NC(c1ccc(Br)cc1)c1ccc(Br)cc1
[1]
  Activity: < 20%

## S=C(Nc1ccc(Cl)cc1)NC(c1ccc(Br)cc1)c1ccc(Br)cc1
Cannabinoid receptor 1 [2]
  EC50: 1250 nM (inverse agonist)
[1]
  Activity: 29%
Cannabinoid receptor 1 [3]; filed as inverse agonist
  Emax: -61%
Cannabinoid receptor 1 [4]
  Ki: 1.5 µM (antagonist)

## O=C1NC(c2ccccc2)(c2ccccc2)C(=O)N1c1ccc(Br)cc1
[1]
  Activity: < 20%

## O=C(Nc1ccc(I)cc1)NC(c1ccc(Br)cc1)c1ccc(Br)cc1
[1]
  Activity: 34%

## O=C(Nc1ccc(Br)cc1)NC(c1ccc(Br)cc1)c1ccc(Br)cc1
Cannabinoid receptor 1 [2]
  EC50: 500 nM (inverse agonist)
[1]
  Activity: 22%
Cannabinoid receptor 1 [3]; filed as inverse agonist
  Emax: -61%
Cannabinoid receptor 1 [4]
  Ki: 0.5 µM (antagonist)

## S=C(Nc1ccccc1)NC(c1ccc(Cl)cc1)c1ccc(Cl)cc1
[1]
  Activity: 23%
Cannabinoid receptor 1 [4]
  Ki: 2.9 µM (antagonist)

## O=C(Nc1ccc(Br)cc1)NC(c1ccccc1)c1ccccc1
[1]
  Activity: < 20%

## O=C(Nc1ccc(I)cc1)NC(c1ccccc1)c1ccccc1
[1]
  Activity: < 10%

## O=C1N(c2ccccc2)C(=S)NC1(c1ccc(Br)cc1)c1ccc(Br)cc1
[1]
  Activity: < 20%
Cannabinoid receptor 1 [4]
  Ki: 3.45 µM (antagonist)

## O=C(Nc1ccccc1)NC(c1ccc(Cl)cc1)c1ccc(Cl)cc1
[1]
  Activity: 23%
Cannabinoid receptor 1 [4]
  Ki: 7.05 µM (antagonist)

## O=C(Nc1ccccc1)NC(c1ccc(F)cc1)c1ccc(F)cc1
[1]
  Activity: < 10%

## S=C(Nc1ccccc1)NC(c1ccc(Br)cc1)c1ccc(Br)cc1
[1]
  Activity: 29%
Cannabinoid receptor 1 [4]
  Ki: 1.8 µM (antagonist)

## CCCCCCc1ccc(NC(=O)NC(c2ccc(Br)cc2)c2ccc(Br)cc2)cc1
[1]
  Activity: < 20%

## O=C(Nc1ccccc1)NC(c1ccc(Br)cc1)c1ccc(Br)cc1
[1]
  Activity: 38%
Cannabinoid receptor 1 [4]
  Ki: 2.9 µM (antagonist)

## COc1ccc(NC(=O)NC(c2ccccc2)c2ccccc2)cc1
[1]
  Activity: < 20%

## CCCCCCC(C)(C)c1cc(O)c2c(c1)OC(C)(C)[C@H]1CC=C(CO)C[C@H]21 [DEXANABINOL]
Cannabinoid receptor 1 [2]
  EC50: 0.6 nM (inverse agonist)
Cannabinoid receptor 1 [3]; filed as agonist
  Emax: 200%
Cannabinoid receptor 1 [4]
  Ki: 0.019 µM (antagonist)

## O=C1NC(c2ccc(F)cc2)(c2ccc(F)cc2)C(=O)N1c1ccccc1
[1]
  Activity: < 20%

## O=C1NC(c2ccc(Br)cc2)(c2ccc(Br)cc2)C(=O)N1c1ccccc1
[1]
  Activity: < 20%

## O=C(Nc1ccc(Cl)cc1)NC(c1ccccc1)c1ccccc1
[1]
  Activity: < 20%

## O=C1N(c2ccc(Cl)cc2)C(=S)NC1(c1ccc(Br)cc1)c1ccc(Br)cc1
[1]
  Activity: < 20%
Cannabinoid receptor 1 [4]
  Ki: 2.75 µM (antagonist)

## O=C1NC(c2ccccc2)(c2ccccc2)C(=O)N1c1ccccc1
[1]
  Activity: < 20%

## O=C(Nc1ccc(F)cc1)NC(c1ccccc1)c1ccccc1
[1]
  Activity: < 10%

## O=C(Nc1ccccc1F)NC(c1ccccc1)c1ccccc1
[1]
  Activity: < 10%

## O=C(Nc1ccccc1)NC(c1ccccc1)c1ccccc1
[1]
  Activity: < 10%

## CCCCCCc1ccc(NC(=O)NC(c2ccccc2)c2ccccc2)cc1
[1]
  Activity: 24%

## O=C(Nc1ccc(Cl)cc1)NC(c1ccc(Cl)cc1)c1ccc(Cl)cc1
Cannabinoid receptor 1 [2]
  EC50: 1050 nM (inverse agonist)
[1]
  Activity: 24%
Cannabinoid receptor 1 [3]; filed as inverse agonist
  Emax: -74%
Cannabinoid receptor 1 [4]
  Ki: 1.1 µM (antagonist)

## O=C(Nc1ccc(Br)cc1)NC(c1ccc(I)cc1)c1ccc(I)cc1
[1]
  Activity: 19%
Cannabinoid receptor 1 [4]
  Ki: 0.75 µM (antagonist)

## S=C(Nc1ccc(Cl)cc1)NC(c1ccc(Cl)cc1)c1ccc(Cl)cc1
[1]
  Activity: 23%
Cannabinoid receptor 1 [4]
  Ki: 1.9 µM (antagonist)

## O=C(Nc1ccc(Cl)cc1)NC(c1ccc(Br)cc1)c1ccc(Br)cc1
Cannabinoid receptor 1 [2]
  EC50: 450 nM (inverse agonist)
[1]
  Activity: 31%
Cannabinoid receptor 1 [3]; filed as inverse agonist
  Emax: -72%
Cannabinoid receptor 1 [4]
  Ki: 0.65 µM (antagonist)

## O=C(Nc1ccc(Br)cc1)NC(c1ccc(Cl)cc1)c1ccc(Cl)cc1
Cannabinoid receptor 1 [2]
  EC50: 700 nM (inverse agonist)
[1]
  Activity: 29%
Cannabinoid receptor 1 [3]; filed as inverse agonist
  Emax: -66%
Cannabinoid receptor 1 [4]
  Ki: 1.25 µM (antagonist)
